# Experimental data pooled from the literature.
# Lines come from different studies, so protocols differ.
# Target: Carbonic anhydrase 9 (CA9, Homo sapiens, UniProt Q16790)
# Observed: enzyme activity
# Action: inhibitor
SMILES,assay,endpoint,value
COc1ccc(C(=O)/C=C/c2cc3c(cc2Br)OCO3)cc1S(N)(=O)=O,,Ki,8.17 µM
NS(=O)(=O)c1ccc(-n2nccc2-c2ccc(N3CCCCC3)cc2)cc1,,Ki,0.227 µM
Cc1ccc(C(=O)Nc2ccc(C(=O)Nc3cccc(S(N)(=O)=O)c3)cc2)s1,,IC50,0.409 µM
NS(=O)(=O)c1ccc(CCNC2=NS(=O)(=O)c3ccc(Cl)cc3N2)cc1,stopped-flow,Ki,0.0372 µM
Cn1cc(-c2cccc3oc(C(=O)NC4CCCN(CC(=O)Nc5ccc(S(N)(=O)=O)cc5)C4)cc23)nn1 (stereo not shown),,IC50,0.0302 µM
COc1ccc(C(=O)/C=C/c2cccc3ccccc23)cc1S(N)(=O)=O,,Ki,1.64 µM
NS(=O)(=O)c1ccc(NC2=NC(=O)/C(=C\c3ccc(O)cc3)S2)cc1,,IC50,0.203 µM
Cc1ccc(-c2ccc(Nc3ccc(S(N)(=O)=O)cc3)nn2)cc1S(=O)(=O)N1CCCCC1,,IC50,0.00794 µM
COc1cc(/C=C2/SC(Nc3ccc(S(N)(=O)=O)cc3)=NC2=O)cc(OC)c1OC,,IC50,0.0395 µM
NS(=O)(=O)c1ccc(-n2nccc2-c2ccc(N3CCOCC3)cc2)cc1,,Ki,0.245 µM
